In ChEMBL document CHEMBL5329218, “Novel styryl-thiazole hybrids as potential anti-Alzheimer's agents” (RSC Med Chem, 2023):
pIC50: −log10 of the molar value. Calls of active or inactive are those of the source. No cut-off for these calls is given here.

How the values were obtained:
Beta-secretase 1 = Beta-secretase 1 (Homo sapiens, UniProt P56817); assay: Inhibition of BACE1 (unknown origin) expressed in baculovirus expression system using Rh-EVNLDAEFKQuencher peptide substrate incubated for 90 mins by FRET assay
Sequence of Beta-secretase 1 (P56817 whole entry): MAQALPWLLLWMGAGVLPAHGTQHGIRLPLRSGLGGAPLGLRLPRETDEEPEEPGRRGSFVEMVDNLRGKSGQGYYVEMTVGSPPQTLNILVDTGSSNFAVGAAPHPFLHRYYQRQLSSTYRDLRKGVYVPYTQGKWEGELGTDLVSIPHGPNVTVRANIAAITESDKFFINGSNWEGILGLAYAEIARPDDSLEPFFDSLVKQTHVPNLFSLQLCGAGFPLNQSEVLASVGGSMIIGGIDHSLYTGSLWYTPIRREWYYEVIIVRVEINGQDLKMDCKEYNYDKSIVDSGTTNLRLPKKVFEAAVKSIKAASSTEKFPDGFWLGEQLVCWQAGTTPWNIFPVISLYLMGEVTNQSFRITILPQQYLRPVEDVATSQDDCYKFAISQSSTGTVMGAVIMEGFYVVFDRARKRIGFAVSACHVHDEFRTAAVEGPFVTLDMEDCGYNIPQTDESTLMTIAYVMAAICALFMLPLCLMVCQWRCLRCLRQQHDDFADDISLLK

SH-SY5Y [1] = assay: Neuroprotective activity against amyloid beta 1-42-treated human SH-SY5Y cells assessed as increase in cell viability at 25 ug/ml incubated for 24 hrs by MTT assay relative to control; details: dose 25 µg/ml
SH-SY5Y [2] = assay: Neuroprotective activity against amyloid beta 1-42-treated human SH-SY5Y cells assessed as decrease in AChE activity incubated for 30 mins by microplate reader analysis (reference value: 459.6 +/- 32.152 mU/ml); format: functional; details: dose 0.5 mM
Acetylcholinesterase = Acetylcholinesterase (Homo sapiens, UniProt P22303); assay: Inhibition of AChE (unknown origin) using acetylthiocholine iodide as substrate prewarmed for 10 mins followed by substrate addition measured after 15 mins by DTNB assay
Sequence of Acetylcholinesterase (P22303 whole entry): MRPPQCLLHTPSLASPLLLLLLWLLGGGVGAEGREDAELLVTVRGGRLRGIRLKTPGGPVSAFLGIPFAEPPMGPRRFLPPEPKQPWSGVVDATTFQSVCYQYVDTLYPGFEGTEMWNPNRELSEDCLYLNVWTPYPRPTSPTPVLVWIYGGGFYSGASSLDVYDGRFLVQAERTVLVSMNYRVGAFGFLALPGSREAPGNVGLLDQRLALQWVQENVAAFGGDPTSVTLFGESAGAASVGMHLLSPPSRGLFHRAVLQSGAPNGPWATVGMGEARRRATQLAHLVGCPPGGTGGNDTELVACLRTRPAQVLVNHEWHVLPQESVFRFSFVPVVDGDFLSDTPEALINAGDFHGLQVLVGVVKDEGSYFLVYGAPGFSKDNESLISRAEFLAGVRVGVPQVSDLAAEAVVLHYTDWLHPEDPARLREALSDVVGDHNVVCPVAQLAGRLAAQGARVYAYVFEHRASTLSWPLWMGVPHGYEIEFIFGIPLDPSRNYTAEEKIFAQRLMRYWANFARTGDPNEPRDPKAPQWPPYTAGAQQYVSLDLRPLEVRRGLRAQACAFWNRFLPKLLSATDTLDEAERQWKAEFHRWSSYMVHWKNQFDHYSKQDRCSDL
In short: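 Purified AChE at 0.005 unit per well in 50 mM Na2HPO4, pH 7.7. Test compound at 0.5 mM per well, read at 405 nm, then preincubated 10 min at 37 °C. Started with acetylthiocholine iodide and DTNB (each 0.5 mM per well). Absorbance at 405 nm after 15 min at 37 °C. Eserine reference, triplicate; % inhibition versus control, IC50 by kinetics fitting.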

[3] = Genotoxicity in human SH-SY5Y cells assessed as mean nuclear abnormalities measured per 1000 cells at 100 ug/ml incubated for 24 hrs by Hoechst 33258 staining based fluorescent microscopy (reference value: 0.016 +/- 0.007); format: toxicity, cell-based; details: dose 100 µg/ml
[4] = Genotoxicity in human SH-SY5Y cells assessed as nuclear abnormalities by measuring total micronucleus at 100 ug/ml incubated for 24 hrs by Hoechst 33258 staining based fluorescent microscopy (reference value: 6); format: toxicity, cell-based; details: dose 100 µg/ml
[5] = Genotoxicity in human SH-SY5Y cells assessed as nuclear abnormalities by measuring total lobbed nucleus at 100 ug/ml incubated for 24 hrs by Hoechst 33258 staining based fluorescent microscopy (reference value: 5); format: toxicity, cell-based; details: dose 100 µg/ml
SH-SY5Y [6] = assay: Neuroprotective activity against amyloid beta 1-42-treated human SH-SY5Y cells assessed as decrease in beta-secretase activity measured per mg protein incubated for 30 mins by microplate reader analysis (reference value: 54.35 +/- 4.34 RFU); format: functional; details: 0.5 h
SH-SY5Y [7] = assay: Antialzheimer activity against RA/BDNF-treated human SH-SY5Y cells assessed as cell viability at 12.5 to 100 ug/ml incubated for 24 hrs by MTT assay; format: functional, cell-based; details: dose 12.5-100 µg/ml
In short: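 SH-SY5Y grown in DMEM:F12 with 10% FBS at 37 °C, 5% CO2. Differentiated with 10 µM retinoic acid to day 8 (3% FBS medium refreshed every 2 days), then 25 nM BDNF for 5 days. Compound exposure, then MTT for 3 h at 37 °C. Formazan dissolved in DMSO, absorbance at 570 nm. 1.0% Triton X-100 as control.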

[8] = Genotoxicity in human SH-SY5Y cells assessed as nuclear abnormalities by measuring total notched mutations at 100 ug/ml incubated for 24 hrs by Hoechst 33258 staining based fluorescent microscopy (reference value: 5); format: toxicity, cell-based; details: dose 100 µg/ml
SH-SY5Y [9] = assay: Neuroprotective activity against amyloid beta 1-42-treated human SH-SY5Y cells assessed as reduction in beta amyloid aggregation by Congo Red dye based analysis; format: functional, cell-based
In short: (§1)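 SH-SY5Y differentiated with RA then BDNF. Aβ1-42 pre-fibrillized at 20 µM in medium for 24 h, then 20 µM added with compounds for 24 h. Cells fixed in 4% paraformaldehyde at 4 °C for 30 min. Stained with 1 µM Congo red for 1 h in the dark, washed with PBS, dye extracted into DMSO, absorbance at 497 nm.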

SH-SY5Y [10] = assay: Neuroprotective activity against amyloid beta 1-42-treated human SH-SY5Y cells assessed as increase in cell viability at 50 ug/ml incubated for 24 hrs by MTT assay relative to control; details: dose 50 µg/ml
SH-SY5Y [11] = assay: Neuroprotective activity against amyloid beta 1-42-treated human SH-SY5Y cells assessed as reduction in beta amyloid aggregation by Congo Red dye based analysis relative to control; format: functional; design: scale not given: the % may be the effect or the level left; in short: as §1

SMILES	pIC50 (Beta-secretase 1)	Activity (SH-SY5Y [1]) [%]	Activity (SH-SY5Y [2]) [mU/ml]	pIC50 (Acetylcholinesterase)	Activity [3]	Activity [4]	Activity [5]	Activity (SH-SY5Y [6]) [RFU]	Activity (SH-SY5Y [7])	Activity [8]	Activity (SH-SY5Y [9])	Activity (SH-SY5Y [10]) [%]	Activity (SH-SY5Y [11]) [%]
Brc1ccc(-c2csc(/C=C/c3ccccc3)n2)cc1	4.35	~30	375.6	3.64	0.017	4	5	17.41	Active	9	Active	–	–
COc1ccc(/C=C/c2nc(-c3ccc(OC)cc3)cs2)cc1	4.11	–	397.6	3.71	0.017	6	6	14.13	Active	5	–	~34	>80
